# Test results published in ChEMBL document CHEMBL1629542, “Epigallocatechin gallate inactivates clinical isolates of herpes simplex virus” (Antimicrob Agents Chemother, 2008).
# Activity calls are given as the source filed them. The calls are words filed in the database; no cut-off is given here.
# Legend:
# Human alphaherpesvirus 2 [1] = test: Antiviral activity against Human herpesvirus 2 isolate P27 infected in African green monkey CV1 cells; type: functional, organism-based; conditions: Human alphaherpesvirus 2, isolate P27, CV-1
# How it was run: (§1)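 HSV-2 (clinical swab isolates or strain 333) was grown in CV-1 cells and used as clarified supernatant. Virus was exposed to graded EGCG for 1 h in RPMI 1640 with 1% FCS, pH 7.4. Tenfold dilutions were titrated on CV-1 cells, three wells each, 5 days at 37°C, scoring CPE. TCID50 was calculated by Reed-Muench. IC99 was read graphically as 99% titer drop from the zero-concentration titer. Mean of three experiments.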
# Human alphaherpesvirus 1 [2] = test: Antiviral activity against Human herpesvirus 1 isolate P15 infected in African green monkey vero cells assessed as reduction in viral titer; type: functional, organism-based; conditions: Human alphaherpesvirus 1, isolate P15, Vero
# How it was run: (§2)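 Laboratory HSV-1 F1 or patient-swab HSV-1 isolates were prepared as clarified Vero supernatants. They were incubated 1 h with a range of EGCG concentrations in RPMI 1640/1% FCS at pH 7.4. Titres were determined on Vero cells by 5-day CPE endpoint (Reed-Muench). IC99 was read graphically as 99% titre drop from untreated; mean ± SD, three experiments.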
# Human alphaherpesvirus 1 [3] = test: Binding affinity to Envelope glycoprotein B in Human herpesvirus 1 F1 assessed as macromolecular complex formation by SDS-PAGE
# How it was run: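 Purified HSV-1 gB or gD (500 to 700 μg/ml) was incubated with EGCG (250 μg/ml; 545 μM) in 0.1 M potassium phosphate, pH 7.0, at 35°C for 24 h. Products were denatured at 50°C for 15 min in sample buffer and run on 6.5% SDS-PAGE. Bands were stained with Coomassie blue to detect higher-molecular-weight complexes.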
# Human alphaherpesvirus 2 [4] = test: Antiviral activity against Human herpesvirus 2 isolate P2 infected in African green monkey CV1 cells; type: functional, organism-based; conditions: Human alphaherpesvirus 2, isolate P2, CV-1
# How it was run: (§3)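 HSV-2 patient-swab isolates were grown as clarified CV-1 supernatants and incubated 1 h with a range of EGCG concentrations (RPMI 1640/1% FCS, pH 7.4). They were titrated on CV-1 cells from 10-fold dilutions by 5-day CPE at 37°C, with Reed-Muench TCID50. IC99 was derived graphically as 99% reduction from zero-drug titre; mean ± SD, three experiments.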
# Human alphaherpesvirus 1 [5] = test: Antiviral activity against Human herpesvirus 1 isolate P25 infected in African green monkey vero cells assessed as reduction in viral titer; type: functional, organism-based; conditions: Human alphaherpesvirus 1, isolate P25, Vero; how it was run: as §2
# Human alphaherpesvirus 1 [6] = test: Antiviral activity against Human herpesvirus 1 isolate P38 infected in African green monkey vero cells assessed as reduction in viral titer at 100 uM; type: functional, organism-based; how it was run: as §2
# Human alphaherpesvirus 1 [7] = test: Antiviral activity against Human herpesvirus 1 isolate P32 infected in African green monkey vero cells assessed as reduction in viral titer at 100 uM; type: functional, organism-based; how it was run: as §2
# Human alphaherpesvirus 1 [8] = test: Antiviral activity against Human herpesvirus 1 isolate P42 infected in African green monkey vero cells assessed as log reduction in viral titer at 100 uM after 30 mins; type: functional
# How it was run: (§4)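 In the time course, HSV-1 clinical isolates (clarified Vero supernatants) were exposed to 100 μM EGCG for varying times up to 60 min. Residual infectivity was then titrated on Vero cells by 5-day CPE endpoint with Reed-Muench calculation. Mean ± SD of three separate experiments.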
# Human alphaherpesvirus 2 [9] = test: Antiviral activity against Human herpesvirus 2 isolate P22 infected in African green monkey CV1 cells; type: functional, organism-based; conditions: Human alphaherpesvirus 2, isolate P22, CV-1; how it was run: as §1
# Human alphaherpesvirus 1 [10] = test: Antiviral activity against Human herpesvirus 1 isolate P32 infected in African green monkey vero cells assessed as reduction in viral titer; type: functional, organism-based; conditions: Human alphaherpesvirus 1, isolate P32, Vero; how it was run: as §2
# Human alphaherpesvirus 2 [11] = test: Antiviral activity against Human herpesvirus 2 isolate P22 infected in African green monkey CV1 cells assessed as log reduction in viral titer at 100 uM within 10 mins; type: functional, CV-1
# How it was run: (§5)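 Time course: clarified CV-1 supernatant of HSV-2 (clinical isolates or strain 333) was exposed to 100 μM EGCG for increasing times. It was then titrated by tenfold dilution on CV-1 cells, three wells per dilution, for 5 days at 37°C with CPE read-out. Reed-Muench TCID50 was compared with the untreated titer. Mean of three separate experiments.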
# Human alphaherpesvirus 1 [12] = test: Antiviral activity against Human herpesvirus 1 isolate P32 infected in African green monkey vero cells assessed as log reduction in viral titer at 100 uM after 30 mins; type: functional; how it was run: as §4
# Human alphaherpesvirus 2 [13] = test: Antiviral activity against Human herpesvirus 2 isolate P11 infected in African green monkey CV1 cells assessed as log reduction in viral titer at 12.5 uM; type: functional, CV-1; how it was run: as §3
# Human alphaherpesvirus 1 [14] = test: Antiviral activity against Human herpesvirus 1 F1 assessed as decrease in labeled gD envelope glycoprotein at 100 uM after 2 hrs by electron microscopy; type: functional, organism-based
# How it was run: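 Purified HSV-1 F1 virions were treated with 100 μM EGCG for 2 h, fixed in glutaraldehyde/paraformaldehyde and LR White-embedded without osmium. Nickel-grid sections were blocked with BSA and goat serum, then labelled overnight with anti-gB or anti-gD monoclonal (1:15) and 15 nm colloidal gold. Labelled versus unlabelled particles were counted in 10 fields of 100 particles; mean ± SD.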
# Human alphaherpesvirus 1 [15] = test: Antiviral activity against Human herpesvirus 1 isolate P25 infected in African green monkey vero cells assessed as log reduction in viral titer at 100 uM after 40 to 60 mins; type: functional; how it was run: as §4
# Human alphaherpesvirus 2 [16] = test: Antiviral activity against Human herpesvirus 2 isolate P27 infected in African green monkey CV1 cells assessed as log reduction in viral titer at 100 uM within 20 mins; type: functional, CV-1; how it was run: as §5
# Human alphaherpesvirus 1 [17] = test: Antiviral activity against Human herpesvirus 1 isolate P56 infected in African green monkey vero cells assessed as log reduction in viral titer at 100 uM within 10 mins; type: functional; how it was run: as §4
# Human alphaherpesvirus 1 [18] = test: Antiviral activity against Human herpesvirus 1 F1 infected in African green monkey vero cells assessed as log reduction in viral titer at 100 uM; type: functional
# How it was run: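 HSV-1 F1 was grown in Vero cells and the clarified supernatant was incubated with 100 μM EGCG for 60 min at 37°C in RPMI 1640/1% FCS, pH 7.4. Titre was then measured on Vero cells from 10-fold dilutions, three wells per dilution, over 5 days at 37°C by CPE. TCID50 was calculated by Reed-Muench; three separate experiments.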
# Human alphaherpesvirus 1 [19] = test: Antiviral activity against Human herpesvirus 1 isolate P32 infected in African green monkey vero cells assessed as log reduction in viral titer at 50 uM; type: functional; how it was run: as §2
# Human alphaherpesvirus 1 [20] = test: Antiviral activity against Human herpesvirus 1 isolate P15 infected in African green monkey vero cells assessed as reduction in viral titer at 100 uM; type: functional, organism-based; how it was run: as §2
# Human alphaherpesvirus 2 [21] = test: Antiviral activity against Human herpesvirus 2 strain 333 strain 333 infected in African green monkey CV-1 cells; type: functional, cell-based; conditions: Human alphaherpesvirus 2, strain 333, CV-1; how it was run: as §1
# Human alphaherpesvirus 1 [22] = test: Antiviral activity against Human herpesvirus 1 isolate P15 infected in African green monkey vero cells assessed as log reduction in viral titer at 100 uM after 40 to 60 mins; type: functional; how it was run: as §4
# Human alphaherpesvirus 2 [23] = test: Antiviral activity against Human herpesvirus 2 isolate P47 infected in African green monkey CV1 cells assessed as log reduction in viral titer at 100 uM within 20 mins; type: functional, CV-1; how it was run: as §5
# Human alphaherpesvirus 1 [24] = test: Antiviral activity against Human herpesvirus 1 isolate P42 infected in African green monkey vero cells assessed as reduction in viral titer at 100 uM; type: functional, organism-based; how it was run: as §2
# Human alphaherpesvirus 2 [25] = test: Antiviral activity against Human herpesvirus 2 isolate P2 infected in African green monkey CV1 cells assessed as log reduction viral titer at 12.5 ug/ml; type: functional, CV-1; how it was run: as §1
structure (smiles),measurement,setting,value
O=C(O[C@@H]1Cc2c(O)cc(O)cc2O[C@@H]1c1cc(O)c(O)c(O)c1)c1cc(O)c(O)c(O)c1 [EPIGALOCATECHIN GALLATE],IC99,Human alphaherpesvirus 2 [1],12.1 µM
same,IC99,Human alphaherpesvirus 1 [2],48.4 µM
same,Activity,Human alphaherpesvirus 1 [3],Active
same,IC99,Human alphaherpesvirus 2 [4],12.3 µM
same,IC99,Human alphaherpesvirus 1 [5],45.4 µM
same,Activity,Human alphaherpesvirus 1 [6],Active
same,Activity,Human alphaherpesvirus 1 [7],Active
same,FC,Human alphaherpesvirus 1 [8],2
same,IC99,Human alphaherpesvirus 2 [9],12.5 µM
same,IC99,Human alphaherpesvirus 1 [10],16 µM
same,FC,Human alphaherpesvirus 2 [11],2
same,FC,Human alphaherpesvirus 1 [12],2
same,FC,Human alphaherpesvirus 2 [13],>=2
same,Activity,Human alphaherpesvirus 1 [14],Active
same,FC,Human alphaherpesvirus 1 [15],3
same,FC,Human alphaherpesvirus 2 [16],3
same,FC,Human alphaherpesvirus 1 [17],2
same,FC,Human alphaherpesvirus 1 [18],>=3
same,FC,Human alphaherpesvirus 1 [19],2
same,Activity,Human alphaherpesvirus 1 [20],Active
same,IC99,Human alphaherpesvirus 2 [21],25 µM
same,FC,Human alphaherpesvirus 1 [22],3
same,FC,Human alphaherpesvirus 2 [23],3
same,Activity,Human alphaherpesvirus 1 [24],Active
same,FC,Human alphaherpesvirus 2 [25],3.15
